# Results published in ChEMBL document CHEMBL1155808, “Antitumor activity of bis-indole derivatives” (J Med Chem, 2008).
# Active and inactive are the calls of the source. No cut-off for these calls is given here. Where a SMILES comes first, the peptide text is derived from it. The star is where a group is joined. Cbz = O=C(OCc1ccccc1)*
# Key:
# [1] = system: MCF7; experiment: Cytotoxicity against human MCF7 cells; type: functional, cell-based
# [2] = system: MCF7; experiment: Inhibition of proteasome in human MCF7 cells assessed as increase in stability of BCA2 protein at 10 umol/L in presence of cyclohexamide after 16 hrs by Western blot
# How it was run: (§1)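 MCF7 cells, 1×10^6 seeded per well, grown overnight; cycloheximide 100 μmol/L added alone or with MG-132 (10 μmol/L) or compound, total 8 and 16 h; lysates Western blotted with anti-BCA2, anti-C-erbB2 and β-actin antibodies; BCA2 and C-erbB2 levels expressed relative to β-actin by densitometry.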
# [3] = system: MDA-MB-231; experiment: Cytotoxicity against human MDA-MB-231 cells; type: functional, cell-based
# [4] = system: MCF7; experiment: Inhibition of proteasome in human MCF7 cells assessed as effect on stability of BCA2 protein at 10 umol/L in presence of cyclohexamide after 8 hrs by Western blot; how it was run: as §1
# [5] = system: MCF7; experiment: Inhibition of proteasome in human MCF7 cells assessed as effect on stability of BCA2 protein at 1 umol/L in presence of cyclohexamide after 8 hrs by Western blot; how it was run: as §1
# [6] = system: Mo7e; experiment: Antiproliferative activity against human Mo7e cells after 48 hrs by MTT assay; type: functional, cell-based
# [7] = system: HEL; experiment: Antiproliferative activity against human HEL cells after 48 hrs by MTT assay; type: functional, cell-based
# [8] = Inhibition of plasma membrane electron transport pathway in mitochondrial gene-knockout human HL60p'0 cells by WST1 reduction assay
# How it was run: (§2)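 Cells at 10^5 per well in 0.1 ml pretreated 30 min with compound in DMSO (<0.1% final), then WST-1/mPMS added (final 500 µM and 20 µM); WST-1 reduction followed in real time at 450 nm; averages ± S.E.M. of four independent experiments.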
# [9] = Cytotoxicity against human central nervous system cancer cells; type: functional; details: Cancer cell lines; for CC50: read-out: pLC50 (the source's name) (converted); for TGI: read-out: pTGI (converted)
# How it was run: (§3)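 NCI 60-cell-line human tumour screen, with subpanels for leukemia, melanoma, lung, colon, kidney, ovary, breast, prostate and CNS. Compounds were dissolved in DMSO and tested at five ten-fold dilutions, highest 10^-4 M (10^-3 M for some). Endpoints were GI50, TGI and LC50, reported as negative log molar. Some compounds were assayed once, others two or three times.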
# [10] = Cytotoxicity against human leukemia cells; type: functional; details: Leukemia cell; for CC50: read-out: pLC50 (the source's name) (converted); for TGI: read-out: pTGI (converted); how it was run: as §3
# [11] = system: B1647; experiment: Antiproliferative activity against human B1647 cells after 48 hrs by MTT assay; type: functional, cell-based
# [12] = Cytotoxicity against human melanoma cells; type: functional; details: Melanoma cell; for CC50: read-out: pLC50 (the source's name) (converted); for TGI: read-out: pTGI (converted)
# [13] = Inhibition of plasma membrane electron transport pathway in human HL60 cells by WST1 reduction assay; type: cell-based; details: HL-60; how it was run: as §2
# [14] = Cytotoxicity against human breast cancer cells; type: functional; details: Cancer cell lines; for CC50: read-out: pLC50 (the source's name) (converted); for TGI: read-out: pTGI (converted)
# How it was run: (§4)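 MTT cytotoxicity assay in breast cancer cell lines; proliferation expressed as percent growth inhibition relative to vehicle-treated control cells; IC50 reported.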
# [15] = system: HL-60; experiment: Cytotoxicity against human HL60 cells after 48 hrs by MTT assay; type: functional, cell-based; details: HL-60, 48 h
# [16] = Cytotoxicity against human mitochondrial gene-knockout human HL60p'0 cells after 48 hrs by MTT assay; type: functional, cell-based
# [17] = Cytotoxicity against human prostate cancer cells; type: functional; details: Cancer cell lines; for CC50: read-out: pLC50 (the source's name) (converted); for TGI: read-out: pTGI (converted); how it was run: as §3
# [18] = Cytotoxicity against human renal cancer cells; type: functional; details: Cancer cell lines; for CC50: read-out: pLC50 (the source's name) (converted); for TGI: read-out: pTGI (converted); how it was run: as §3
# [19] = Cytotoxicity against human colon cancer cells; type: functional; details: Cancer cell lines; for CC50: read-out: pLC50 (the source's name) (converted); for TGI: read-out: pTGI (converted); how it was run: as §3
# [20] = Cytotoxicity against human Non-small cell lung carcinoma cells; type: functional; details: for CC50: read-out: pLC50 (the source's name) (converted); for TGI: read-out: pTGI (converted); how it was run: as §3
# [21] = Cytotoxicity against human ovarian cancer cells; type: functional; details: Cancer cell lines; for CC50: read-out: pLC50 (the source's name) (converted); for TGI: read-out: pTGI (converted)
# [22] = Inhibition of plasma membrane electron transport pathway in human HL60 cells at 200 uM by WST1 reduction assay; type: cell-based; details: HL-60
# [23] = Inhibition of plasma membrane electron transport pathway in human HEL cells by WST1 reduction assay; type: cell-based; how it was run: as §2
# [24] = Inhibition of plasma membrane electron transport pathway in human Mo7e cells by WST1 reduction assay; type: cell-based; how it was run: as §2
# [25] = Inhibition of plasma membrane electron transport pathway in human B1647 cells by WST1 reduction assay; type: cell-based; how it was run: as §2
# [26] = system: Hs-578T; experiment: Cytotoxicity against human Hs578T cells; type: functional, cell-based; how it was run: as §4
# [27] = system: MCF7; experiment: Inhibition of proteasome in human MCF7 cells assessed as increase in stability of BCA2 protein at 1 umol/L in presence of cyclohexamide after 16 hrs by Western blot; how it was run: as §1
# [28] = system: Mus musculus; experiment: Toxicity in ip dosed mouse assessed as maximum tolerated dose after 14 days; type: organism-based; details: in vivo, 336 h
# How it was run: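 Mice received a single i.p. injection of 400 mg/kg. If the animal survived 14 days, MTD was 400 mg/kg. If it died, the dose was lowered to 200 mg/kg and then halved repeatedly until a tolerated dose was found, which was taken as the MTD.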
# [29] = system: MCF7; experiment: Effect on C-erbB2 protein stability in human MCF7 cells at 10 umol/L in presence of cyclohexamide by Western blot; type: functional, cell-based; how it was run: as §1
# [30] = system: MCF7; experiment: Effect on beta-actin stability in human MCF7 cells at 10 umol/L in presence of cyclohexamide by Western blot; type: functional, cell-based; how it was run: as §1
smiles,measurement,setting,value
CC(C)C[C@@H](C=O)NC(=O)[C@H](CC(C)C)NC(=O)[C@H](CC(C)C)NC(=O)OCc1ccccc1 [MG-132] (Cbz-Leu-Leu-Leu-aldehyde),IC50,[1],0.3 µM
same,fold change (FC),[2],> 10
same,IC50,[3],0.25 µM
same,Activity,[4],Active
same,Activity,[5],inactive
O=C1Nc2ccc(Cl)cc2/C1=C\c1cccc(/C=C2/C(=O)Nc3ccc(Cl)cc32)n1,Activity,[6],Active
same,Activity,[7],Active
same,IC50,[8],> 117 µM
same,GI50,[9],0.891 µM
same,CC50,[9],14.8 µM
same,TGI,[9],2.75 µM
same,GI50,[10],0.661 µM
same,CC50,[10],47.9 µM
same,TGI,[10],4.9 µM
same,Activity,[11],Active
same,GI50,[12],0.692 µM
same,CC50,[12],7.94 µM
same,TGI,[12],1.91 µM
same,IC50,[13],> 117 µM
same,GI50,[14],1.12 µM
same,CC50,[14],22.9 µM
same,TGI,[14],4.17 µM
same,IC50,[15],3 µM
same,IC50,[16],3 µM
same,GI50,[17],1.51 µM
same,CC50,[17],24.5 µM
same,TGI,[17],6.61 µM
same,GI50,[18],1.26 µM
same,CC50,[18],7.59 µM
same,TGI,[18],2.95 µM
same,GI50,[19],0.933 µM
same,CC50,[19],15.1 µM
same,TGI,[19],2.57 µM
same,GI50,[20],1.74 µM
same,CC50,[20],20 µM
same,TGI,[20],4.37 µM
same,GI50,[21],1.26 µM
same,CC50,[21],17.8 µM
same,TGI,[21],4.17 µM
CN(C)c1ccc2c(c1)/C(=C\c1cccc(/C=C3/C(=O)Nc4ccc(N(C)C)cc43)n1)C(=O)N2,Activity,[6],Active
same,Activity,[7],Active
same,IC50,[8],> 117 µM
same,GI50,[9],4.37 µM
same,CC50,[9],89.1 µM
same,TGI,[9],44.7 µM
same,GI50,[10],2.34 µM
same,TGI,[10],9.55 µM
same,Activity,[11],Active
same,GI50,[12],4.37 µM
same,CC50,[12],60.3 µM
same,TGI,[12],30.2 µM
same,IC50,[13],> 117 µM
same,GI50,[14],6.03 µM
same,TGI,[14],69.2 µM
same,Activity,[22],inactive
same,GI50,[17],3.55 µM
same,TGI,[17],29.5 µM
same,GI50,[18],8.71 µM
same,GI50,[19],6.76 µM
same,TGI,[19],38.9 µM
same,GI50,[20],5.25 µM
same,TGI,[20],43.7 µM
same,GI50,[21],7.59 µM
CN1C(=O)/C(=C/c2cccc(/C=C3/C(=O)N(C)c4ccccc43)n2)c2ccccc21,Activity,[6],Active
same,Activity,[7],Active
same,IC50,[8],> 117 µM
same,GI50,[9],7.59 µM
same,CC50,[9],50.1 µM
same,TGI,[9],29.5 µM
same,GI50,[10],3.09 µM
same,Activity,[11],Active
same,GI50,[12],4.9 µM
same,CC50,[12],43.7 µM
same,TGI,[12],22.4 µM
same,IC50,[13],> 117 µM
same,GI50,[14],8.91 µM
same,TGI,[14],33.1 µM
same,Activity,[22],inactive
same,GI50,[17],13.5 µM
same,GI50,[18],10 µM
same,CC50,[18],46.8 µM
same,TGI,[18],23.4 µM
same,GI50,[19],10 µM
same,TGI,[19],28.2 µM
same,GI50,[20],12 µM
same,TGI,[20],30.2 µM
same,GI50,[21],10 µM
same,TGI,[21],29.5 µM
O=C1Nc2ccc(O)cc2/C1=C\c1cccc(/C=C2/C(=O)Nc3ccc(O)cc32)n1,IC50,[23],40 µM
same,Activity,[6],Active
same,Activity,[7],Active
same,IC50,[8],> 117 µM
same,GI50,[9],40.7 µM
same,GI50,[10],17.4 µM
same,CC50,[10],93.3 µM
same,TGI,[10],55 µM
same,Activity,[11],Active
same,GI50,[12],83.2 µM
same,IC50,[13],> 117 µM
same,GI50,[14],40.7 µM
same,TGI,[14],85.1 µM
same,IC50,[24],40 µM
same,IC50,[25],40 µM
same,GI50,[17],20 µM
same,GI50,[18],34.7 µM
same,CC50,[18],95.5 µM
same,TGI,[18],69.2 µM
same,GI50,[19],38.9 µM
same,GI50,[20],33.9 µM
same,GI50,[21],83.2 µM
O=C1Nc2cccc(Cl)c2/C1=C\c1cccc(/C=C2/C(=O)Nc3cccc(Cl)c32)n1,IC50,[23],24 µM
same,IC50,[26],0.4 µM
same,IC50,[1],0.23 µM
same,Activity,[6],Active
same,Activity,[7],Active
same,IC50,[8],> 117 µM
same,GI50,[9],0.603 µM
same,CC50,[9],23.4 µM
same,TGI,[9],2.82 µM
same,GI50,[10],0.0912 µM
same,CC50,[10],44.7 µM
same,TGI,[10],1.91 µM
same,IC50,[3],0.3 µM
same,Activity,[11],Active
same,GI50,[12],0.589 µM
same,CC50,[12],15.8 µM
same,fold change (FC),[27],2
same,IC50,[13],> 117 µM
same,GI50,[14],0.389 µM
same,CC50,[14],39.8 µM
same,TGI,[14],3.31 µM
same,IC50,[15],3 µM
same,MTD,[28],400 mg/kg
same,Activity,[29],inactive
same,IC50,[24],15 µM
same,IC50,[16],3 µM
same,IC50,[25],30 µM
same,Activity,[30],inactive
same,GI50,[17],0.437 µM
same,CC50,[17],15.8 µM
same,TGI,[17],2.09 µM
same,GI50,[18],0.427 µM
same,CC50,[18],7.59 µM
same,TGI,[18],1.51 µM
same,GI50,[19],0.417 µM
same,CC50,[19],19.1 µM
same,GI50,[20],0.676 µM
same,CC50,[20],34.7 µM
same,TGI,[20],2.69 µM
same,GI50,[21],0.501 µM
same,CC50,[21],30.9 µM
same,TGI,[21],2.82 µM
